Published values collected from several papers.
Each line is one published result; the experiments were not run side by side.
Target: Tyrosine-protein kinase HCK (HCK, Homo sapiens, UniProt P08631)

O=C(c1ccc(Nc2ncc(Cl)c(-c3ccc(Cl)s3)n2)cc1)N1CCC(N2CCCC2)CC1
remaining binding (binding; competition with immobilised ligand; 1 µM): 100%

C[C@@H]1CCN(c2nccc(-c3cnn4ncccc34)n2)C1
remaining binding (binding; 1 µM): 84%

O=C(c1ccc(Nc2nccc(-c3cc4ccccc4s3)n2)cc1)N1CCC(N2CCCC2)CC1
remaining binding (binding; competition with immobilised ligand; 1 µM): 100%

CC1CCCN1c1nccc(-c2cnn3ncccc23)n1 (stereo not drawn)
remaining binding (binding; 1 µM): 100%

CS(=O)(=O)c1cc(C2(NC(=O)c3cncc4c3cnn4-c3ccc(F)cc3)CC2)ccn1
remaining binding (cell-free assay; competition with immobilised ligand; 1 µM): 100%

Nc1ncc2c(n1)-c1c([nH]c3ccc(C#CC4CC4)cc13)CCCC2
remaining binding (binding; competition with immobilised ligand; 1 µM): 100%

O=C(NCC1CCOCC1)c1n[nH]cc1NC(=O)c1c(F)cccc1F
remaining binding (binding; competition with immobilised ligand; 1 µM): 100%

Cc1cnc(Nc2ccc(C(=O)N3CCC(N4CCCC4)CC3)cc2)nc1-c1cc2ccccc2s1
remaining binding (binding; competition with immobilised ligand; 1 µM): 74%

COc1cnc(Nc2cccc(S(N)(=O)=O)c2)nc1N1CCN(c2ccccc2)C(=O)C1
remaining binding (binding; competition with immobilised ligand; 1 µM): 100%

COc1ccc2c(O[C@@H]3C[C@H]4C(=O)N[C@]5(C(=O)O)CC5/C=C\CCCCC[C@H](NC(=O)OC5CCCC5)C(=O)N4C3)cc(-c3csc(NC(=O)C(C)C)n3)nc2c1C (stereo partly drawn)
remaining binding (cell-free assay; competition with immobilised ligand; 1 µM): 100%

CN(CCCC(F)(F)F)c1nccc(-c2cnn3ncccc23)n1
remaining binding (binding; 1 µM): 99%

COCCOc1nc(-c2ccc(Cl)nc2)nc2c1CN(C(=O)c1ncn3ccccc13)CC2
remaining binding (cell-free assay; competition with immobilised ligand; 0.1 µM): 100%

N[C@H]1CCN(c2nccc(-c3cnn4ncccc34)n2)C1
remaining binding (binding; 1 µM): 98%

CCS(=O)(=O)c1cc2cc(C[C@](O)(CC(C)(C)c3ccc(F)cc3C(N)=O)C(F)(F)F)[nH]c2cn1
remaining binding (cell-free assay; competition with immobilised ligand; 1 µM): 100%

COc1cnc(Nc2cccc(S(N)(=O)=O)c2)nc1N1CCN(c2ccccc2)CC1
remaining binding (binding; competition with immobilised ligand; 1 µM): 100%

Cc1nc(C2CCN(C(=O)c3ccc(OC(F)(F)F)cc3N)CC2)c2ncc(N3CCN(C)CC3)cc2n1
remaining binding (cell-free assay; competition with immobilised ligand; 1 µM): 95%

C[C@@H](c1ccc(-n2cnc3c(N)ncnc32)cc1)N1CCc2nn(C)c(Cc3ccccc3)c2C1=O
remaining binding (binding; competition with immobilised ligand; 0.1 µM): 86%

CN(C)c1ncc(F)c(-c2cnn3ncccc23)n1
remaining binding (binding; 1 µM): 46%

O=C1NC(c2ccccn2)Sc2ccccc21 (stereo not drawn)
remaining binding (cell-free assay; competition with immobilised ligand; 1 µM): 90%

c1cnn2ncc(-c3ccnc(N4CCC45COC5)n3)c2c1
remaining binding (binding; 1 µM): 90%

COc1ncc2cc3ccccc3nc2c1C#N
remaining binding (cell-free assay; competition with immobilised ligand; 5 µM): 100%
